Assay outcomes: PubChem, several laboratories
MEKK3 PB1 HTS: MEKK3-MEK5 PB1 interaction, increase or decrease | bead-based flow cytometry, Alexa488-MEK5 binding to MEKK3; actives lie on both sides; 0 = blocked by unlabeled MEK5, 100 = vehicle | binding response (% of control), % at 10 µM | 1.4% of 290,000 active | AID 1529;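 active means binding response more than 3 SD above or below the average of its plate-row segment, actives on both sides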;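 further: Alexa488 bead fluorescence after subtracting the streptavidin-only scavenger bead signal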
MEKK2 mut-MEK5: signal of MEK5 binding to mutant human MEKK2 PB1 domain; 0.35% of 290,000 active; bead flow cytometry, Alexa488-MEK5 binding to MEKK2 mutant; percent response, % at 10 µM; in the data active means percent response above about 24%, passing the limit was not always enough
UBC13 inh: inhibitors of human UBC13 polyubiquitin chain formation | P61088 | 0.47% of 330,000 active | TR-FRET | inhibition, % at 20 µM | AID 485273; in the data active means inhibition above about 45%, passing the limit was not always enough
Apaf-1 inh: blocks human Apaf-1 apoptosome activity | reconstituted apoptosome caspase-3 activity, DEVD-Rh110 fluorescence | inhibition, % at 20 µM | 0.71% of 330,000 active | AID 489030; active means inhibition of at least 40% at 20 µM;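 further: plate controls were DMSO wells for no effect and DEVD-CHO caspase inhibitor wells for full effect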
Target sequence (O14727 whole entry, looked up): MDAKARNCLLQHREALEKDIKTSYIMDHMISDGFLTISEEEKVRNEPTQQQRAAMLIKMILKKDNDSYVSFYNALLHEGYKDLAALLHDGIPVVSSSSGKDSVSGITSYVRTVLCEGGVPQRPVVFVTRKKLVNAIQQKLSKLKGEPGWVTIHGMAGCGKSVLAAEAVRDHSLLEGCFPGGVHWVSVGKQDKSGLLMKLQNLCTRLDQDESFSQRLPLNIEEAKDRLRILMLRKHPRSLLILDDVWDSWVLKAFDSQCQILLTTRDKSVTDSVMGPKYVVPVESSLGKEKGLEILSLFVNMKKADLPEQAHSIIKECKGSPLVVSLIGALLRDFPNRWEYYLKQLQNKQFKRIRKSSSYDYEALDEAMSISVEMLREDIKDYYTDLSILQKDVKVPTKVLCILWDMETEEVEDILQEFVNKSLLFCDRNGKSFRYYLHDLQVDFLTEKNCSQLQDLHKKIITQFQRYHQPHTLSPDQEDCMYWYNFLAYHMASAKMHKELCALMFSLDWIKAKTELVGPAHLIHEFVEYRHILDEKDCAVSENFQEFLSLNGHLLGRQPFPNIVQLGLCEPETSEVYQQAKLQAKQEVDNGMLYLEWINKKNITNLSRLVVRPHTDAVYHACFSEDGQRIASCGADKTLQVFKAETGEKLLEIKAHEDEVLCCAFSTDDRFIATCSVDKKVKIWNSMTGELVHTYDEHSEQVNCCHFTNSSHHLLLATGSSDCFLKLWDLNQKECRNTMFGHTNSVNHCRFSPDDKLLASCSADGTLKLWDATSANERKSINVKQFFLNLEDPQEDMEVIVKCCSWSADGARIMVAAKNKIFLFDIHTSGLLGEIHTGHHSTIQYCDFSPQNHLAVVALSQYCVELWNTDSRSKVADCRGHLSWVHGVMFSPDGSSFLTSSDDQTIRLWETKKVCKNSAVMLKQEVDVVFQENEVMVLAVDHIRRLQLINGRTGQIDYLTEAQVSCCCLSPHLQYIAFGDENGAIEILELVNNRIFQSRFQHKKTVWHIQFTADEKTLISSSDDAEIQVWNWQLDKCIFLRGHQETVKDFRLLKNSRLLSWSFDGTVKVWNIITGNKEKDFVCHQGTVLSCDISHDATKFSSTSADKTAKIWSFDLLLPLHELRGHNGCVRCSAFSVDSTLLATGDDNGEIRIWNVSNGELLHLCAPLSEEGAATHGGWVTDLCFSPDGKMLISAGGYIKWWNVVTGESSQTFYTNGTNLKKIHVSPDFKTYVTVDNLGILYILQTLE
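Material: reconstituted apoptosome with Apaf-1, cytochrome c, caspase-9, procaspase-3, dATP. Technique: Rh110 fluorescence intensity. Buffer or medium: pH 7.5 Hepes buffer with CHAPS, BSA, DTT. Times: 30 min plus 50 min, RT.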
MEKK2wt PB1 HTS: raises or lowers MEK5 binding to wildtype human MEKK2 PB1 domain. AID 1531. binding response (% of control), % at 10 µM. Q9Y2U5. bead flow cytometry, Alexa488-MEK5 binding to MEKK2 WT; actives lie on both sides. 1.1% of 290,000 active; in the data active means binding response below about 67% or above about 130%
Apaf-1 inh conf2: Apaf-1 inhibition, single-dose confirmed. shares compounds with Apaf-1 inh. reconstituted apoptosome, caspase-3 DEVD-Rh110 fluorescence. inhibition, % at 20 µM. 25% of 1,800 active. AID 504614;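 active means mean inhibition of at least 40% at 20 µM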;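 further: plate controls were DMSO wells for no effect and DEVD-CHO caspase inhibitor control wells for full effect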
Rh110 interf inh: interferes with Rh110 fluorescence, flagging false Apaf-1 inhibitors; shares compounds with Apaf-1 inh; Rh110 fluorescence interference, quenched caspase reaction; activation (fluorescence interference), % at 20 µM; 1,800 tested, under 10 active; AID 504615;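 active means signal rise of 40% or more at 20 µM, treated as a fluorescence artifact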
Apaf1 inh interf: Apaf-1 inhibitor counter-screen fluorescence artifact; AID 588538; 460 tested, under 10 active; fluorescence interference counterscreen, Apaf-1 assay format; shares compounds with Apaf-1 inh; IC50, µM; call rule not given here
Starred values were filed as active, the others as inactive; . = no result shown. A selection: hits, their analogues and other compounds. The true share with any hit is near 2.9%.

SMILES	MEKK3 PB1 HTS	MEKK2 mut-MEK5	UBC13 inh	Apaf-1 inh	MEKK2wt PB1 HTS	Apaf-1 inh conf2	Rh110 interf inh	Apaf1 inh interf
CC(C)N(C(=O)[C@H]1C[C@H](CC(=O)NCCC2=CCCCC2)C(=O)N2CCc3c([nH]c4ccc(Cl)cc34)[C@]12C)C(C)C	.	.	.	44*	.	23	12	.
Cc1ccccc1OCC(=O)Nc1ccc2[nH]ncc2c1	97	-1	-4	-7	97	.	.	.
COc1ccc(N(C(=O)CNC(=O)c2ccco2)C(C(=O)NCC2CCCO2)c2ccccc2)cc1 (centres undefined)	104	7	3	-1	113	.	.	.
Cc1ccc2[nH]c(=O)c(C(c3nnnn3CC3CCCO3)N3CCc4ccccc4C3)cc2c1 (centres undefined)	98	-2	0	66*	99	17	9	.
COc1ccc(C(=O)NNC(=O)CN2CCC(n3nnc4cc(F)ccc43)CC2)cc1	94	-3	-3	-11	94	.	.	.
CCNC(=O)Oc1ccc[nH]c1=O	97	7	-38	42*	104	3	1	.
